Experimental data published in the RNAGym collection of RNA variant scans (doi:10.1126/science.aae0568).
Fewer inactive variants are shown than the library holds.

B1: tRNA (parent)
chain: GUUCCGUUGGCGUAAUGGUAACGCGUCUCCCUCCUAAGGAGAAGACUGCGGGUUCGAGUCCCGUACGGAACG

Variants of: B1
Test: yeast fitness relative to wild type (ratio to wild type); higher = fitter; tRNA-Arg(CCU), competitive growth, 37 C, YPD
How it was run: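 Genotype frequency changes were the basis for Darwinian fitness relative to wild type. The frequencies came from 100-nucleotide paired-end sequencing of gene amplicons from the start population and each end population of pooled yeast strains with tRNA-Arg(CCU) gene variants at the native locus. Competition ran in YPD at 37°C for 24 hours in six replicates, genotypes needed ≥ 100 starting reads, and estimates < 0.5 were set to 0.5.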

G10A C49A G67A and G10A C55U C61A cannot be ordered by yeast fitness: no more than 0.5 for the first, no more than 0.5 for the second.

Going from G10A C60G to G10A C60G C61G, the yeast fitness falls from 0.531 to 0.528.

Going from G10A C60U to G10A C62U, the yeast fitness rises from 0.544 to 0.843.

Going from G10A C66U to G10A G12A G68C, the yeast fitness falls from 0.635 to no more than 0.5.

First: G10A G12A U53A
Second: G10A G17A
The yeast fitness of the first is lower: no more than 0.5 for the first, 0.556 for the second.

First: G10A G17A U19A C29U C49G
Second: G10A G17C
The yeast fitness of the first is lower: no more than 0.5 for the first, 0.549 for the second.

Going from G10A G17C C30G C33G C61A to G10A G17C C30G C33G C61A A65U, the yeast fitness falls from 0.556 to no more than 0.5.

G10A G17C C31U C55U C60A and G10A G18A cannot be ordered by yeast fitness: no more than 0.5 for the first, no more than 0.5 for the second.

Compared with G10A G18A A42C C61A, G10A G18A C46A A65U is lower in yeast fitness: 0.858 for the first, no more than 0.5 for the second.

G10A G18C A20U C30A and G10A G18C C33G C66G cannot be ordered by yeast fitness: no more than 0.5 for the first, no more than 0.5 for the second.

Going from G10A G23A to G10A G23A C34G, the yeast fitness falls from 0.534 to no more than 0.5.

Going from G10A G23C C33G C55G to G10A G23C G52A, the yeast fitness rises from no more than 0.5 to 0.565.

Going from G10A G38A A57G to G10A G39A, the yeast fitness rises from no more than 0.5 to 0.784.

Going from G10A G48A to G10A G48A A69C, the yeast fitness falls from 0.636 to 0.628.

G10A G56A C60U and G10A G63C A65G cannot be ordered by yeast fitness: no more than 0.5 for the first, no more than 0.5 for the second.

Compared with G10A G63C C66U, G10A G68C is higher in yeast fitness: no more than 0.5 for the first, 0.768 for the second.

Compared with G10A U13A C24A, G10A U13G C22G C46G is lower in yeast fitness: 0.582 for the first, no more than 0.5 for the second.

Going from G10A U16A to G10A U16A A21C, the yeast fitness rises from 0.708 to 1.

Compared with G10A U16A A65G, G10A U16A C31A G51A is higher in yeast fitness: 0.542 for the first, 0.584 for the second.

G10A U16A C49A G50A G68C and G10A U16A G23A C30G G51C cannot be ordered by yeast fitness: no more than 0.5 for the first, no more than 0.5 for the second.

G10A U16A G39C and G10A U16A U28A A70U cannot be ordered by yeast fitness: no more than 0.5 for the first, no more than 0.5 for the second.

First: G10A U16A U35G
Second: G10A U16C
The yeast fitness of the first is lower: no more than 0.5 for the first, 0.777 for the second.

Going from G10A U16C C29U to G10A U19A A42G, the yeast fitness falls from 0.599 to no more than 0.5.

Compared with G10A U19A A42G U64A, G10A U19A G41C is lower in yeast fitness: 0.612 for the first, no more than 0.5 for the second.

First: G10A U19A G44C
Second: G10A U19A G44C G67C
The yeast fitness of the first is higher: 0.54 for the first, 0.52 for the second.

First: G10A U19C G41C
Second: G10A U19C G48A C49G A69U
The yeast fitness of the first is lower: 0.532 for the first, 0.594 for the second.

First: G10A U26A C62U
Second: G10A U26G A65U
The yeast fitness of the first is higher: 0.529 for the first, no more than 0.5 for the second.

First: G10A U28A
Second: G10A U28C C60G
The yeast fitness of the first is higher: 0.633 for the first, no more than 0.5 for the second.

Compared with G10A U32A G48A, G10A U35A G56A is higher in yeast fitness: no more than 0.5 for the first, 0.617 for the second.

G10A U35C G56A and G10A U35G A43G C46U A69U cannot be ordered by yeast fitness: no more than 0.5 for the first, no more than 0.5 for the second.

Compared with G10A U53A A65G, G10A U54G C61U is higher in yeast fitness: no more than 0.5 for the first, 0.55 for the second.

Compared with G10A U64C, G10C A14C is lower in yeast fitness: 0.793 for the first, 0.61 for the second.

G10C A14C C24A C31G and G10C A14C C27A C29G A57C cannot be ordered by yeast fitness: no more than 0.5 for the first, no more than 0.5 for the second.

Going from G10C A14G C27U G38A C46G to G10C A14U G38C, the yeast fitness rises from no more than 0.5 to 0.736.

G10C A14U U19A C22U C49U C66U and G10C A14U U19C C60A G68C cannot be ordered by yeast fitness: no more than 0.5 for the first, no more than 0.5 for the second.

Going from G10C A15G to G10C A15G U35A G44A, the yeast fitness falls from 0.786 to 0.589.

G10C A15U C29G C46U G51C C66U and G10C A15U C29G U35A A36C A65G C66G cannot be ordered by yeast fitness: no more than 0.5 for the first, no more than 0.5 for the second.

Going from G10C A20G C24U G38C G56C C66U to G10C A20U, the yeast fitness rises from no more than 0.5 to 0.799.

G10C A20U A57U and G10C A21C C27A C34A cannot be ordered by yeast fitness: no more than 0.5 for the first, no more than 0.5 for the second.

G10C A21C C29A C30G A40C and G10C A21C C30U G41C A70U cannot be ordered by yeast fitness: no more than 0.5 for the first, no more than 0.5 for the second.

Going from G10C A21U G23C G56A C61A A65G to G10C A36C U47A G48C U54G A65C, the yeast fitness falls from 0.567 to no more than 0.5.

Going from G10C A36U to G10C A36U G41A C66U A70C, the yeast fitness falls from 0.539 to no more than 0.5.

Compared with G10C A37C, G10C A37C A42U is lower in yeast fitness: 0.622 for the first, no more than 0.5 for the second.

G10C A37C A43U and G10C A37U cannot be ordered by yeast fitness: no more than 0.5 for the first, no more than 0.5 for the second.

G10C A40U A57C A65U and G10C A40U U47C G68A cannot be ordered by yeast fitness: no more than 0.5 for the first, no more than 0.5 for the second.

Compared with G10C A42C, G10C A42G A57U is lower in yeast fitness: 0.71 for the first, no more than 0.5 for the second.

Compared with G10C A42U C46G, G10C A43C is higher in yeast fitness: no more than 0.5 for the first, 0.591 for the second.

Compared with G10C A43C C46G C55G A65U, G10C A43C C49U A69U is lower in yeast fitness: 0.547 for the first, no more than 0.5 for the second.

G10C A43C U47C C55U A69C and G10C A43U G63C C66A cannot be ordered by yeast fitness: no more than 0.5 for the first, no more than 0.5 for the second.

First: G10C A45C C46A C66U
Second: G10C A45G
The yeast fitness of the first is lower: 0.643 for the first, 0.716 for the second.

Compared with G10C C11A C31U A36U G56C A57U, G10C C11A C34A G51A C61G A69U is lower in yeast fitness: 0.606 for the first, no more than 0.5 for the second.

G10C C11G C31U U35C U54A and G10C C11G G50A A65C cannot be ordered by yeast fitness: no more than 0.5 for the first, no more than 0.5 for the second.

G10C C11G G56C G68A and G10C C11U A21G A40G cannot be ordered by yeast fitness: no more than 0.5 for the first, no more than 0.5 for the second.

G10C C11U C24U C33G A36U and G10C C11U G67A cannot be ordered by yeast fitness: no more than 0.5 for the first, no more than 0.5 for the second.

Compared with G10C C22A, G10C C22A C24G C27U U53A is lower in yeast fitness: 0.705 for the first, 0.543 for the second.

G10C C22A C24G G50C A65C and G10C C22A C24G G51C C62U cannot be ordered by yeast fitness: no more than 0.5 for the first, no more than 0.5 for the second.

G10C C22A C24G G68C and G10C C22A C24G U53A C62U cannot be ordered by yeast fitness: no more than 0.5 for the first, no more than 0.5 for the second.

G10C C22A C24G U53A G67A and G10C C22A C60G C61U G63A cannot be ordered by yeast fitness: no more than 0.5 for the first, no more than 0.5 for the second.

Going from G10C C22G C29A C46U A65C to G10C C22G C33A, the yeast fitness rises from 0.538 to 0.581.

First: G10C C22U
Second: G10C C24A C61U
The yeast fitness of the first is higher: 0.803 for the first, no more than 0.5 for the second.

First: G10C C24A G44C
Second: G10C C24G C46U A69U
The yeast fitness of the first is lower: no more than 0.5 for the first, 0.569 for the second.

First: G10C C24U C29A A45U C46G U47A G50A
Second: G10C C24U C34G A65C
The yeast fitness of the first is higher: 0.702 for the first, no more than 0.5 for the second.

First: G10C C24U C34U A36U C46A
Second: G10C C24U G68U
The yeast fitness of the first is higher: 0.505 for the first, no more than 0.5 for the second.

Compared with G10C C27A A42U C46G, G10C C27G C30G G58A is higher in yeast fitness: no more than 0.5 for the first, 0.557 for the second.

G10C C27U A40U A45U G48A and G10C C27U C30U U53A A69C cannot be ordered by yeast fitness: no more than 0.5 for the first, no more than 0.5 for the second.

Compared with G10C C29A C33A C62U, G10C C29U C31U G63U is lower in yeast fitness: 0.6 for the first, no more than 0.5 for the second.

G10C C29U C34U G38A G44C and G10C C30G C46U cannot be ordered by yeast fitness: no more than 0.5 for the first, no more than 0.5 for the second.

Compared with G10C C30U C66A, G10C C30U G38A is higher in yeast fitness: no more than 0.5 for the first, 0.531 for the second.

Compared with G10C C31A G56A A65G C66A G68C, G10C C31G is higher in yeast fitness: no more than 0.5 for the first, 0.631 for the second.

First: G10C C31G A70U
Second: G10C C33A
The yeast fitness of the first is higher: 0.569 for the first, 0.506 for the second.

First: G10C C33A A40U U54A
Second: G10C C33G
The yeast fitness of the first is lower: no more than 0.5 for the first, 0.558 for the second.

Going from G10C C33G A36C C46A A65U to G10C C33G C62A G67C, the yeast fitness falls from 0.53 to no more than 0.5.

G10C C34A U53A U54G and G10C C34G G63A A69U A70C cannot be ordered by yeast fitness: no more than 0.5 for the first, no more than 0.5 for the second.

Going from G10C C46U C62U to G10C C49G U53G, the yeast fitness rises from no more than 0.5 to 0.551.

G10C C55G A69C and G10C C55U cannot be ordered by yeast fitness: no more than 0.5 for the first, no more than 0.5 for the second.

First: G10C C55U U59A
Second: G10C C62U
The yeast fitness of the first is lower: no more than 0.5 for the first, 0.646 for the second.

G10C G12A A36G C46A U47A and G10C G12A C22A C24G U53A cannot be ordered by yeast fitness: no more than 0.5 for the first, no more than 0.5 for the second.

G10C G12A C33A U35G U47A C55A C61U and G10C G12A U54A G68A cannot be ordered by yeast fitness: no more than 0.5 for the first, no more than 0.5 for the second.

G10C G12C C46G C55U and G10C G17A A20U cannot be ordered by yeast fitness: no more than 0.5 for the first, no more than 0.5 for the second.

G10C G18A C30G G44A G48A G58A and G10C G18C A45C cannot be ordered by yeast fitness: no more than 0.5 for the first, no more than 0.5 for the second.

First: G10C G23C A42G G50A A57C G67A
Second: G10C G23C A45U U59G
The yeast fitness of the first is lower: no more than 0.5 for the first, 0.528 for the second.

Going from G10C G23C A65C to G10C G25A, the yeast fitness rises from no more than 0.5 to 0.691.

Going from G10C G25C C55A to G10C G25C U26C, the yeast fitness falls from 0.545 to 0.526.

G10C G39A gave a yeast fitness of 0.563.
